{"source": "ChEMBL document CHEMBL1135535", "about": "“Discovery and optimization of a series of carbazole ureas as NPY5 antagonists for the treatment of obesity” (J Med Chem, 2002)", "key": {"[1]": {"target": "T1, Neuropeptide Y receptor type 5 (Homo sapiens, UniProt Q15761)", "T1 sequence (Q15761 whole entry)": "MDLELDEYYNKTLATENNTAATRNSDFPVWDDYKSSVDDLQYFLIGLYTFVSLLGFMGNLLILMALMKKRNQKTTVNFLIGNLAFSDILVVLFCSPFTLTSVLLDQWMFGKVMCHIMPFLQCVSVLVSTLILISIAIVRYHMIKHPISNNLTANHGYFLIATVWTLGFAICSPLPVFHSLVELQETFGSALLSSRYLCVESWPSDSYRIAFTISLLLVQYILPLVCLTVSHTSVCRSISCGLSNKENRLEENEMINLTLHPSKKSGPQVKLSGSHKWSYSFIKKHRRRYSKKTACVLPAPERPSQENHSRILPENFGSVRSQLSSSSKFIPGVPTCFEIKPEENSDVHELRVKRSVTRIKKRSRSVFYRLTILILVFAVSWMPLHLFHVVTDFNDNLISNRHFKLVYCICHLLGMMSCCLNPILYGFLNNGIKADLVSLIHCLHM", "experiment": "Binding affinity to the human Neuropeptide Y receptor Y5 (NPY5)", "how_it_was_run": "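Membranes from Hi5 insect cells infected 48 h with baculovirus carrying rat or human NPY-5 receptor, prepared by sonication in hypotonic Tris/EDTA/sucrose buffer and harvested on a 41% sucrose cushion. 0.01 µCi [125I]PYY incubated with membranes and compound in HEPES buffer (CaCl2, MgCl2, 0.5% BSA, pH 7.4) for 2 h at room temperature. Filtered onto PEI-treated GF/C plates, then scintillation counted.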"}, "Salmonella typhimurium [2]": {"test_system": "Salmonella typhimurium", "experiment": "Ames activity in TA 98+S9, expressed as maximum fold increase in mutation frequency", "type": "functional, Salmonella enterica subsp. enterica serovar Typhimurium", "how_it_was_run": "(§1)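 Salmonella typhimurium TA98 plate incorporation assay with S9 mix. The S9 is the postmitochondrial fraction of livers from Aroclor 1254-treated Sprague–Dawley rats, supplemented with cofactors for NADPH generation. Tested across 6–2000 μg/plate. The value is the maximum increase in mutation frequency relative to background across that dose range.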"}, "Salmonella typhimurium [3]": {"test_system": "Salmonella typhimurium", "experiment": "Ames activity in TA 98+S9, expressed as maximum fold increase in mutation frequency; NI means no increase", "type": "functional, organism-based", "conditions": "Salmonella enterica subsp. enterica serovar Typhimurium", "how_it_was_run": "as §1"}, "Salmonella typhimurium [4]": {"test_system": "Salmonella typhimurium", "experiment": "Mutagenicity (Ames activity) for Salmonella Typhimurium TA100 in the presence of rat liver S9 mix, at 100 ug/plate conc.", "type": "functional, Salmonella enterica subsp. enterica serovar Typhimurium", "how_it_was_run": "(§2)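 Ames plate incorporation assay with S. typhimurium TA98 and TA100, run as described by Maron and Ames. Metabolic activation used S9 mix from livers of Aroclor 1254-treated Sprague–Dawley rats with an NADPH-generating cofactor system. Test substance given at 3.3–100 µg/plate. Read-out was revertant colonies per plate against a solvent control.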"}, "Salmonella typhimurium [5]": {"test_system": "Salmonella typhimurium", "experiment": "Mutagenicity (Ames activity) for Salmonella Typhimurium TA100 in the presence of rat liver S9 mix, at 10 ug/plate conc.", "type": "functional, Salmonella enterica subsp. enterica serovar Typhimurium", "how_it_was_run": "as §2"}, "Salmonella typhimurium [6]": {"test_system": "Salmonella typhimurium", "experiment": "Mutagenicity (Ames activity) for Salmonella Typhimurium TA100 in the presence of rat liver S9 mix, at 3.3 ug/plate conc.", "type": "functional, Salmonella enterica subsp. enterica serovar Typhimurium", "how_it_was_run": "as §2"}, "Salmonella typhimurium [7]": {"test_system": "Salmonella typhimurium", "experiment": "Mutagenicity (Ames activity) for Salmonella Typhimurium TA100 in the presence of rat liver S9 mix, at 33 ug/plate conc.", "type": "functional, Salmonella enterica subsp. enterica serovar Typhimurium", "how_it_was_run": "as §2"}, "Salmonella typhimurium [8]": {"test_system": "Salmonella typhimurium", "experiment": "Mutagenicity (Ames activity) for Salmonella Typhimurium TA98 in the presence of rat liver S9 mix, at 100 ug/plate conc.", "type": "functional, Salmonella enterica subsp. enterica serovar Typhimurium", "how_it_was_run": "as §2"}, "Salmonella typhimurium [9]": {"test_system": "Salmonella typhimurium", "experiment": "Mutagenicity (Ames activity) for Salmonella Typhimurium TA98 in the presence of rat liver S9 mix, at 10 ug/plate conc.", "type": "functional, Salmonella enterica subsp. enterica serovar Typhimurium", "how_it_was_run": "as §2"}, "Salmonella typhimurium [10]": {"test_system": "Salmonella typhimurium", "experiment": "Mutagenicity (Ames activity) for Salmonella Typhimurium TA98 in the presence of rat liver S9 mix, at 3.3 ug/plate conc.", "type": "functional, Salmonella enterica subsp. enterica serovar Typhimurium", "how_it_was_run": "as §2"}, "Salmonella typhimurium [11]": {"test_system": "Salmonella typhimurium", "experiment": "Mutagenicity (Ames activity) for Salmonella Typhimurium TA98 in the presence of rat liver S9 mix, at 33 ug/plate conc.", "type": "functional, Salmonella enterica subsp. enterica serovar Typhimurium", "how_it_was_run": "as §2"}}, "data": [{"smiles": "CCn1c2ccccc2c2ccc(NC(=O)CCc3ccncc3)cc21", "values": [{"measurement": "IC50", "setting": "[1]", "result": 800, "unit": "nM"}]}, {"smiles": "CS(=O)(=O)n1c2ccccc2c2cc(N)ccc21", "values": [{"measurement": "Max fold increase", "setting": "Salmonella typhimurium [2]", "result": 35}]}, {"smiles": "CCn1c2ccccc2c2cc(C(=O)NCCc3ccncc3)ccc21", "values": [{"measurement": "IC50", "setting": "[1]", "result": 700, "unit": "nM"}]}, {"smiles": "CCn1c2ccccc2c2cc(N(C)C(=O)CCc3ccncc3)ccc21", "values": [{"measurement": "IC50", "setting": "[1]", "result": 2200, "unit": "nM"}]}, {"smiles": "CCOc1c(N)ccc2c1c1ccccc1n2C(C)C", "values": [{"measurement": "NI", "setting": "Salmonella typhimurium [3]", "result": "no increase"}]}, {"smiles": "O=C(CCc1ccncc1)Nc1ccc2[nH]c3ccccc3c2c1", "values": [{"measurement": "IC50", "setting": "[1]", "result": 230, "unit": "nM"}]}, {"smiles": "CC(C)n1c2ccccc2c2cc(NC(=O)CCc3ccncc3)ccc21", "values": [{"measurement": "IC50", "setting": "[1]", "result": 1, "unit": "nM"}]}, {"smiles": "Cc1cc2c(cc1N)c1ccccc1n2C(C)C", "values": [{"measurement": "Mutation frequency", "setting": "Salmonella typhimurium [2]", "result": 3}]}, {"smiles": "CC(C)n1c2ccccc2c2cc(N)c(Cl)cc21", "values": [{"measurement": "Mutation frequency", "setting": "Salmonella typhimurium [2]", "result": 43}]}, {"smiles": "CN(C)S(=O)(=O)n1c2ccccc2c2cc(NC(=O)N3CCOCC3)ccc21", "values": [{"measurement": "IC50", "setting": "[1]", "result": 350, "unit": "nM"}]}, {"smiles": "O=C(Nc1ccc2c(c1)c1ccccc1n2C1CCOC1)N1CCOCC1", "note": "(stereo unspecified)", "values": [{"measurement": "IC50", "setting": "[1]", "result": 40, "unit": "nM"}]}, {"smiles": "Cc1c(N)ccc2c1c1ccccc1n2C(C)C", "values": [{"measurement": "NI", "setting": "Salmonella typhimurium [3]", "result": "no increase"}]}, {"smiles": "O=C(CCc1ccncc1)Nc1ccc(C(=O)c2ccccc2)cc1", "values": [{"measurement": "IC50", "setting": "[1]", "result": 300, "unit": "nM"}]}, {"smiles": "CCOc1c(NC(=O)N2CCOCC2)ccc2c1c1ccccc1n2C(C)C", "values": [{"measurement": "IC50", "setting": "[1]", "result": 270, "unit": "nM"}]}, {"smiles": "CN(C)S(=O)(=O)n1c2ccccc2c2cc(NC(=O)CCc3ccncc3)ccc21", "values": [{"measurement": "IC50", "setting": "[1]", "result": 8, "unit": "nM"}]}, {"smiles": "Cc1cccc2c3cc(N)ccc3n(C(C)C)c12", "values": [{"measurement": "Mutation frequency", "setting": "Salmonella typhimurium [2]", "result": 6}]}, {"smiles": "Nc1ccc2c(c1)c1ccccc1n2C1CCOC1", "note": "(stereo unspecified)", "values": [{"measurement": "Mutation frequency", "setting": "Salmonella typhimurium [2]", "result": 66}]}, {"smiles": "CS(=O)(=O)n1c2ccccc2c2cc(NC(=O)CCc3ccncc3)ccc21", "values": [{"measurement": "IC50", "setting": "[1]", "result": 1, "unit": "nM"}]}, {"smiles": "CCn1c2ccccc2c2c(NC(=O)CCc3ccncc3)cccc21", "values": [{"measurement": "IC50", "setting": "[1]", "result": "> 10000", "unit": "nM"}]}, {"smiles": "CCn1c2ccccc2c2cc(N)ccc21", "values": [{"measurement": "Revertant colonies per plate", "setting": "Salmonella typhimurium [4]", "result": 483}, {"measurement": "Revertant colonies per plate", "setting": "Salmonella typhimurium [5]", "result": 358}, {"measurement": "Revertant colonies per plate", "setting": "Salmonella typhimurium [6]", "result": 192}, {"measurement": "Revertant colonies per plate", "setting": "Salmonella typhimurium [7]", "result": 466}, {"measurement": "Mutation frequency", "setting": "Salmonella typhimurium [2]", "result": 43}, {"measurement": "Revertant colonies per plate", "setting": "Salmonella typhimurium [8]", "result": 897}, {"measurement": "Revertant colonies per plate", "setting": "Salmonella typhimurium [9]", "result": 1416}, {"measurement": "Revertant colonies per plate", "setting": "Salmonella typhimurium [10]", "result": 623}, {"measurement": "Revertant colonies per plate", "setting": "Salmonella typhimurium [11]", "result": 1227}]}, {"smiles": "CS(=O)(=O)n1c2ccccc2c2cc(NC(=O)N3CCOCC3)ccc21", "values": [{"measurement": "IC50", "setting": "[1]", "result": 15, "unit": "nM"}]}, {"smiles": "O=C(CSc1ccncc1)Nc1ccc(C(=O)c2ccccc2)cc1", "values": [{"measurement": "IC50", "setting": "[1]", "result": 350, "unit": "nM"}]}, {"smiles": "CCn1c2ccccc2c2cc(CC(=O)NCc3ccncc3)ccc21", "values": [{"measurement": "IC50", "setting": "[1]", "result": 2250, "unit": "nM"}]}]}
